The whole screen tested about 190,000 compounds, of which about 1,800 (0.95%) were called active. The sample as a whole holds a higher share of actives than the screen did. Values without a mark were called inactive.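 Rule for the calls: active = activation above the screen-wide mean of compound activation plus 3 SD (cut at about 130% in these data); inactive = the rest.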

This assay can be described thus: enhancers of STAT3 transcriptional signaling – U3A cells, luciferase, luminescence, MLSCN library, primary screen (AID 871).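 Note: 0% = background luminescence of wells with medium and substrate only.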 The conditions noted are these: IL-6 STAT3-luciferase reporter, at 5.6 µM, active compounds read high. Put shortly:
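Assay system – human STAT1-deficient U3A cells with stable STAT3-luciferase reporter · Also added – IL-6 (33 ng/mL) · Schedule – compound 1 h, then IL-6 6 h at 37 °C · Technique – reporter luminescence signal · Evaluation – % activation versus median of IL-6-stimulated wells · Benchmarks – IL-6-only wells as 100% reference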
In general terms: In a reporter assay the amount or activity of a reporter protein is the signal.
Take `CCC/C(=N\O)c1c[nH]c2ccccc12`: the activation (% of control) was 153% (active).

As for `CC1=CC(=Cc2sc3ccccc3[n+]2C)C=C(C)O1`, the activation (% of control) was 30.2%.

For the molecule `C/C(CCc1c[nH]c2ccccc12)=N\O`, the activation (% of control) was 98%.

Consider `CCOP(=S)(OCC)SCOC(=O)NCC(=O)OC`, for which the activation (% of control) is 106%.

On to `COc1cc(-n2c(=S)[nH]c3ccc(C)cc3c2=O)c(Cl)cc1Cl`, for which the activation (% of control) is 156% (active).

For `CC(=O)c1c(C)n(C(C)C)c2ccc(O)cc12`, the activation (% of control) was 102%.

Take `N#CC1=C(N)Oc2c(c(=O)oc3ccccc23)C1c1ccccc1OC(=O)c1cccs1` (stereo not given): the activation (% of control) was 106%.

With `O=C(Nc1cccc2ccccc12)N1CCC2(CC1)OCCO2`, the activation (% of control) is 105%.

Regarding `CCOCCc1c(O)[nH]c(=S)[nH]c1=O`, the activation (% of control) was 99.3%.

On to `CCOc1ccc(CN(CCCl)CCCl)cc1C(=O)OC`, for which the activation (% of control) was 96.4%.
